Where a SMILES comes first, the peptide text is derived from it.
Columns and labels:
Mu-type opioid receptor [1] = target: Mu-type opioid receptor (Cavia porcellus, UniProt P97266); test: Agonist activity at mu opioid receptor in guinea pig ileum assessed as […] of electrically-stimulated muscle contraction; type: tissue-based
[2] = target: Delta-type opioid receptor (Mus musculus) (UniProt P32300); test: Antagonist activity at delta opioid receptor in mouse vas deferens assessed as inhibition of electrically-stimulated muscle contraction
How it was run: (§1)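 Mouse vas deferens bioassay, delta-representative tissue. Agonist potency was expressed as IC₅₀ and antagonist activity as a Ke value.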

[3] = target: Delta-type opioid receptor (Mus musculus) (UniProt P32300); test: Partial agonist activity at delta opioid receptor in mouse vas deferens assessed as inhibition of electrically-stimulated muscle contraction; how it was run: as §1
[4] = target: Delta-type opioid receptor (Rattus norvegicus, UniProt P33533); test: Displacement of [3H]DSLET from delta opioid receptor in rat brain membranes; type: cell membranes
How it was run: (§2)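 Competitive displacement of tritiated radioligands, with affinities reported as Ki. Mu sites were labelled with [³H]DAMGO and delta sites with [³H]DSLET, both on rat brain membranes. Kappa sites were labelled with [³H]U69,593 on guinea pig brain membranes.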

[5] = target: Kappa-type opioid receptor (Cavia porcellus, UniProt P41144); test: Displacement of [3H]U69,593 from kappa opioid receptor in guinea pig brain membranes; type: cell membranes, Membrane; how it was run: as §2
Mu-type opioid receptor [6] = target: Mu-type opioid receptor (Rattus norvegicus, UniProt P33535); test: Displacement of [3H]DAMGO from mu opioid receptor in rat brain membranes; type: cell membranes; how it was run: as §2
[7] = Selectivity ratio of Ki for kappa opioid receptor in guinea pig brain membranes to Ki for delta opioid receptor in rat brain membranes; type: cell membranes
Rattus norvegicus = species on record: Rattus norvegicus; test: Selectivity ratio of Ki for mu opioid receptor in rat brain membranes to Ki for delta opioid receptor in rat brain membranes; type: cell membranes
[8] = target: mu/kappa opioid receptor (Cavia porcellus) (UniProt P41144+P97266); test: Partial agonist activity at mu/kappa opioid receptor in guinea pig ileum assessed as inhibition of electrically-stimulated muscle contraction; type: tissue-based
mu/kappa opioid receptor (Cavia porcellus), sequence (P41144 whole entry, looked up): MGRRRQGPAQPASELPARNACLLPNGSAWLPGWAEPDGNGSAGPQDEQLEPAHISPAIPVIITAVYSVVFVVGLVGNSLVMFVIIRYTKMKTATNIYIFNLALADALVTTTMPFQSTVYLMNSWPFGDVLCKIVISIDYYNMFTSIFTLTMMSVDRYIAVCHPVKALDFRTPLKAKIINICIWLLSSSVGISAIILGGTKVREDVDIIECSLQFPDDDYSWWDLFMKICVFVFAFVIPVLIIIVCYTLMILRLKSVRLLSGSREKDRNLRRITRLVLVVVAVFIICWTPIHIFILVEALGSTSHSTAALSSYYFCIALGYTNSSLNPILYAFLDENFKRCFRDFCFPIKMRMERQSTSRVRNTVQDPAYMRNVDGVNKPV
mu/kappa opioid receptor (Cavia porcellus), sequence (P97266 whole entry, looked up): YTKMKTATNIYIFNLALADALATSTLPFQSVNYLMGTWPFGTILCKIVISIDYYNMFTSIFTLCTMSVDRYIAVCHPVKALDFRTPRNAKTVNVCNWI

Delta-type opioid receptor (Mus musculus), sequence (P32300 whole entry): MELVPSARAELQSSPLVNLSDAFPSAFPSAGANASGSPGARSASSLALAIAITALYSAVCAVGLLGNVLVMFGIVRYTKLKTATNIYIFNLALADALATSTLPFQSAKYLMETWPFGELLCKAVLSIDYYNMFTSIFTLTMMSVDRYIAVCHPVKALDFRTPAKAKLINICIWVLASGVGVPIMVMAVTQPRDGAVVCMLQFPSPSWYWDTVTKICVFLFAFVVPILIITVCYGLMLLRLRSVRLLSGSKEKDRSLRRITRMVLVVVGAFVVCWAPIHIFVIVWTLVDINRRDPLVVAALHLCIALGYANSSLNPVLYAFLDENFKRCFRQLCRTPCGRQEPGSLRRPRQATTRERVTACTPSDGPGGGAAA
Mu-type opioid receptor (Cavia porcellus, UniProt P97266), sequence (P97266 whole entry): as the sequence (P97266 whole entry, looked up) above
Kappa-type opioid receptor, sequence (P41144 whole entry): as the sequence (P41144 whole entry, looked up) above
Delta-type opioid receptor, sequence (P33533 whole entry): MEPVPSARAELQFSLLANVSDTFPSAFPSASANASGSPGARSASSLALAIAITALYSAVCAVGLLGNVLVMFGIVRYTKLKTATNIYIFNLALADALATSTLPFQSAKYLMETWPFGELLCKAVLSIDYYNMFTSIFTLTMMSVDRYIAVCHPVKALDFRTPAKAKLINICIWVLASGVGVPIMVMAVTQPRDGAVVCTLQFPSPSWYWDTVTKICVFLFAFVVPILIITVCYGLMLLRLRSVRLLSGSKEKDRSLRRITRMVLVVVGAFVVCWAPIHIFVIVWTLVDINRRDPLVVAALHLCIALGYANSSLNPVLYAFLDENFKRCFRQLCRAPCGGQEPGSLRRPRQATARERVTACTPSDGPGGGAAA
Mu-type opioid receptor (Rattus norvegicus, UniProt P33535), sequence (P33535 whole entry): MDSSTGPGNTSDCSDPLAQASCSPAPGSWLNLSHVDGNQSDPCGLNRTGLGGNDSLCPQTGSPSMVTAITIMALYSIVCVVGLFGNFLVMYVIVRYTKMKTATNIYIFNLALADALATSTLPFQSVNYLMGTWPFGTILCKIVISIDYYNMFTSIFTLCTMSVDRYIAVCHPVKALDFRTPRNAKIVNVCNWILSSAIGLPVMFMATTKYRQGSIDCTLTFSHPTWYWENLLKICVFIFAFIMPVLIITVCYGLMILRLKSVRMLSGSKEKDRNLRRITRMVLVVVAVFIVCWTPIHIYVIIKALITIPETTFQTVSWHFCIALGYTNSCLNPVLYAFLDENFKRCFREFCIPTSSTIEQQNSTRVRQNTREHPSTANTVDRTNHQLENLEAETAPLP

SMILES	Ke [2]	Imax [3]	IC35 [3]	also measured
Cc1cc(O)cc(C)c1C[C@H](N)C(=O)N1Cc2ccccc2CC1CN[C@@H](Cc1ccccc1)C(=O)N[C@@H](Cc1ccccc1)C(N)=O (some centres not stated)	0.537 nM			IC50 (Mu-type opioid receptor [1]): 7.71 nM
N=C(N)N[C@@H](Cc1ccc(O)cc1)C(=O)N1Cc2ccccc2C[C@H]1C(=O)N[C@@H](Cc1ccccc1)C(=O)N[C@@H](Cc1ccccc1)C(=O)O		33%		
Cc1cc(O)cc(C)c1C[C@H](N)C(=O)N1Cc2ccccc2C[C@H]1C(=O)N[C@@H](CCCCN)C(=O)N[C@@H](Cc1ccccc1)C(N)=O (HELM PEPTIDE1{[Cc1cc(O)cc(C)c1C[C@H](N)C(=O)[*:2]].[Tic].K.F.[am]}$$$$V2.0)	2.18 nM			Ki [4]: 0.306 nM; Ki [5]: 2.23 nM; IC50 (Mu-type opioid receptor [1]): 16.5 nM; Ki (Mu-type opioid receptor [6]): 19.4 nM; Ratio Ki [7]: 7; Ratio Ki (Rattus norvegicus): 63
Cc1cc(O)cc(C)c1C[C@H](N)C(=O)N1Cc2ccccc2C[C@H]1CN[C@@H](CCCCN)C(=O)N[C@@H](Cc1ccccc1)C(N)=O			23.2 nM	
Cc1cc(O)cc(C)c1C[C@H](NC(=N)N)C(=O)N1Cc2ccccc2C[C@H]1C(=O)N[C@@H](Cc1ccccc1)C(=O)N[C@@H](Cc1ccccc1)C(=O)O			1.57 nM	
Cc1cc(O)cc(C)c1C[C@H](NC(=N)N)C(=O)N1Cc2ccccc2C[C@H]1CN[C@@H](CCCCN)C(=O)N[C@@H](Cc1ccccc1)C(N)=O			7.35 nM	
N[C@@H](Cc1ccc(O)cc1)C(=O)N1Cc2ccccc2C[C@H]1C(=O)N[C@@H](Cc1ccccc1)C(=O)N[C@@H](Cc1ccccc1)C(=O)O (HELM PEPTIDE1{Y.[Tic].F.F}$$$$V2.0)	480 nM			
Cc1cc(O)cc(C)c1C[C@H](NC(=N)N)C(=O)N1Cc2ccccc2C[C@H]1C(=O)O		50%		Imax [8]: 50%
N=C(N)N[C@@H](Cc1ccc(O)cc1)C(=O)N1Cc2ccccc2C[C@H]1CN[C@@H](Cc1ccccc1)C(=O)N[C@@H](Cc1ccccc1)C(=O)O		50%		

— ChEMBL document CHEMBL2417403, “N-terminal guanidinylation of TIPP (Tyr-Tic-Phe-Phe) peptides results in major changes of the opioid activity profile” (Bioorg Med Chem Lett, 2013)
